How the values were obtained:
Mu-type opioid receptor [1] = molecular target: T1, Mu-type opioid receptor (Homo sapiens, UniProt P35372); assay: Antagonist activity at human mu opioid receptor by GTP-gamma S binding assay
[2] = Displacement of [3H]DAMGO from mu opioid receptor in dog brain after 90 mins by scintillation counting; parameters: species or system Canis lupus familiaris
[3] = Displacement of [3H]DPDPE from delta opioid receptor in dog brain after 90 mins by scintillation counting; parameters: species or system Canis lupus familiaris
[4] = Displacement of [3H]U-69,593 from kappa opioid receptor in dog brain after 90 mins by scintillation counting; parameters: species or system Canis lupus familiaris
[5] = molecular target: Mu-type opioid receptor (Cavia porcellus) (UniProt P97266); assay: Antagonist activity at mu opioid receptor in guinea pig longitudinal muscle myenteric plexus assessed as inhibition of DAMGO-induced twitch tension at 1 uM after 10 mins; assay type: functional
Mu-type opioid receptor (Cavia porcellus), sequence (P97266 whole entry): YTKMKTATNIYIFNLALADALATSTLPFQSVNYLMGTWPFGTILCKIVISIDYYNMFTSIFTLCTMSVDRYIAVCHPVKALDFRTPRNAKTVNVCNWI
Outline: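 Isolated guinea-pig myenteric plexus-longitudinal muscle was stimulated electrically at 0.1 Hz with a 1 ms pulse width at supramaximal voltage, then washed and rested for 20 min. Kappa antagonist nor-binaltorphimine (1 µM, 10 min) and captopril (1 µM) were added. Test compound was added once twitches plateaued, and 10 min later a cumulative DAMGO dose response was built (3 min contact, 1 min recording per concentration).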

Mu-type opioid receptor [6] = molecular target: T1, Mu-type opioid receptor; assay: Displacement of [3H]DAMGO from human mu opioid receptor
Outline: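 Human μ receptor filter-binding assay using [3H]DAMGO as the radioligand; Ki derived from displacement.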

T1 sequence (P35372 whole entry): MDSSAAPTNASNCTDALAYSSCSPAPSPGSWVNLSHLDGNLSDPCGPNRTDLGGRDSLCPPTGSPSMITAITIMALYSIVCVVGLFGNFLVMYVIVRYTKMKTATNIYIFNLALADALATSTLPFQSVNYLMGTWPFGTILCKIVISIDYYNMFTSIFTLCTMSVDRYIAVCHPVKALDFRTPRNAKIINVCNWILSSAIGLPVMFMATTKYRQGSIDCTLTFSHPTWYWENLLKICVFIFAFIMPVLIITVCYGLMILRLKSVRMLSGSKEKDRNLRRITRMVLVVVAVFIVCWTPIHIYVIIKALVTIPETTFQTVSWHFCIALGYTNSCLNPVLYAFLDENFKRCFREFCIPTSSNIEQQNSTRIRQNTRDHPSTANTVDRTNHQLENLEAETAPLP

| Ki (Mu-type opioid receptor [6]) | SMILES | Ki (Mu-type opioid receptor [1]) | Ki [2] | Ki [3] | Ki [4] | inhibition [5] |
| --- | --- | --- | --- | --- | --- | --- |
| – | CCS(=O)(=O)Nc1cccc([C@@]2(C)[C@@H]3CN(CCCc4ccccc4)C[C@@H]32)c1 | – | 37 nM | 2900 nM | 219 nM | – |
| – | C[C@]1(c2cccc(NS(C)(=O)=O)c2)[C@@H]2CN(CCCc3ccccc3)C[C@@H]21 | 3.5 nM | 4.1 nM | 183 nM | 94 nM | < 10% |
| – | CCCCCCN1C[C@@H]2[C@H](C1)[C@@]2(C)c1cccc(NS(=O)(=O)CCOC)c1 | – | 10 nM | 464 nM | 172 nM | > 10% |
| 6.6 nM | CC[C@]1(c2cccc(NS(C)(=O)=O)c2)[C@@H]2CN(CC(O)Cc3ccccc3)C[C@@H]21 (stereo not given in full) | 2.5 nM | 2.6 nM | 595 nM | 70 nM | – |
| 0.1 nM | CC[C@]1(c2cccc(NS(C)(=O)=O)c2)[C@@H]2CN(CC3Cc4ccccc4C3O)C[C@@H]21 (stereo not given in full) | 0.08 nM | 0.07 nM | 19 nM | 4.5 nM | – |
| – | CC[C@]1(c2cccc(NS(C)(=O)=O)c2)[C@@H]2CN(CC3Cc4ccccc4C3)C[C@@H]21 | – | 0.2 nM | 29 nM | 22 nM | – |
| – | CCCCCCN1C[C@@H]2[C@H](C1)[C@@]2(C)c1cccc(NS(C)(=O)=O)c1 | – | 14 nM | 869 nM | 270 nM | < 10% |
| – | CCCCCCN1C[C@@H]2[C@H](C1)[C@@]2(CCC)c1cccc(NS(C)(=O)=O)c1 | – | 10 nM | 66 nM | 328 nM | < 10% |
| – | CCCCCCN1C[C@@H]2[C@H](C1)[C@@]2(C)c1cccc(NS(=O)(=O)c2cccnc2)c1 | – | 71 nM | > 10000 nM | 1530 nM | – |
| – | CCCCCCN1C[C@@H]2[C@H](C1)[C@@]2(C)c1cccc(NS(=O)(=O)C(C)C)c1 | – | 14 nM | 1580 nM | 791 nM | 18% |
| – | CCCCCCN1C[C@@H]2[C@H](C1)[C@@]2(C)c1cccc(NS(=O)(=O)CCC)c1 | – | 104 nM | > 10000 nM | 1330 nM | – |
| – | CCCCCCN1C[C@@H]2[C@H](C1)[C@@]2(CC)c1cccc(NS(C)(=O)=O)c1 | – | 50 nM | > 10000 nM | 1340 nM | – |
| – | CC[C@]1(c2cccc(NS(C)(=O)=O)c2)[C@@H]2CN(CCCc3ccccc3)C[C@@H]21 | – | 1.5 nM | 79 nM | 67 nM | < 10% |
| – | CCCCCCN1C[C@@H]2[C@H](C1)[C@]2(c1cccc(NS(C)(=O)=O)c1)C(C)C | – | 3 nM | 308 nM | 48 nM | 32% |

| SMILES | Ki (Mu-type opioid receptor [6]) | Ki (Mu-type opioid receptor [1]) | Ki [2] | Ki [3] | Ki [4] | inhibition [5] |
| --- | --- | --- | --- | --- | --- | --- |
| C[C@]1(c2cccc(NS(C)(=O)=O)c2)[C@@H]2CN(CC3Cc4ccccc4C3)C[C@@H]21 | 0.81 nM | 0.3 nM | 0.55 nM | 384 nM | 51 nM | < 10% |
